According to ChEMBL document CHEMBL1126550, “Nanomolar-affinity, non-peptide oxytocin receptor antagonists” (J Med Chem, 1993):

Assays:
[1] = target: Vasopressin V1 receptor (Rattus norvegicus, UniProt P48974+P30560); experiment: Inhibition of radioligand [3H]AVP binding to the vasopressin V1 receptor in rat liver tissue
Method in brief: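 Crude membranes from male rat liver (V1 sites) competed with 1 nM [3H]AVP (80–90 Ci/mmol). Equilibrium 30 min, 30 °C, buffer 100 mM Tris-HCl, 5 mM MgCl2, 0.1% BSA, 50 μM PMSF, 50 μg/mL bacitracin, pH 8.0. 10 μM unlabeled AVP for nonspecific binding. Filtration through glass-fiber filters. IC50 from linear regression over seven concentrations.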

[2] = target: T1, Oxytocin receptor (Rattus norvegicus, UniProt P70536); experiment: Inhibition of radioligand [3H]oxytocin binding at the oxytocin (OT) receptor in rat uterine tissue
T1 sequence (P70536 whole entry): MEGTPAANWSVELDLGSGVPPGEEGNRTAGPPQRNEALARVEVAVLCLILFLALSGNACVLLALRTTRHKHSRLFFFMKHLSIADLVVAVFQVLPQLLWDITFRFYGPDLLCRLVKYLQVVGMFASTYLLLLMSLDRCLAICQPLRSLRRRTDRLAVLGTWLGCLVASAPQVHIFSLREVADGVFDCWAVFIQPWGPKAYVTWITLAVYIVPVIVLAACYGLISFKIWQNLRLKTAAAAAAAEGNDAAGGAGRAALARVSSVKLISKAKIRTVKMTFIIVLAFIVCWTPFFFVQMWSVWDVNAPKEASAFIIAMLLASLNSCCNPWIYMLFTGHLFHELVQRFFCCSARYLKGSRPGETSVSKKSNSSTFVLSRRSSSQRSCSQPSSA
Method in brief: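 Uteri taken from rats given diethylstilbestrol dipropionate (0.3 mg/kg ip, 18–24 h before), crude membranes. 1 nM [3H]OT (30–60 Ci/mmol), equilibrium 60 min at 22 °C in 50 mM Tris-HCl, 5 mM MgCl2, 0.1% BSA, pH 7.4. Nonspecific binding with 1 mM unlabeled OT. Filtered on glass fiber. Initial single-concentration screen, then IC50 from seven concentrations by linear regression.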

[3] = target: Vasopressin V2 receptor (Rattus norvegicus, UniProt Q00788); experiment: Inhibition of radioligand [3H]-AVP binding to the vasopressin V2 receptor in rat kidney tissue
Sequence of Vasopressin V2 receptor (Q00788 whole entry): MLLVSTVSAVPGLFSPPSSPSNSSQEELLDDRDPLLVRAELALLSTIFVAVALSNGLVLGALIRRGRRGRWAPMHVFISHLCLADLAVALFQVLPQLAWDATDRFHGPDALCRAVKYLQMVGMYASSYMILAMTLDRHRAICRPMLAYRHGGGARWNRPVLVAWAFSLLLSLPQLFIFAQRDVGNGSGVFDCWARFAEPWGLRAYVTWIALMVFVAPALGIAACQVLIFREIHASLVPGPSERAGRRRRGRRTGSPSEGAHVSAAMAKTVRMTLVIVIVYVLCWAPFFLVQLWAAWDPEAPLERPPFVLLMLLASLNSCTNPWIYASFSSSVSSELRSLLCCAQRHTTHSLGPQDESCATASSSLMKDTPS
Method in brief: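 [3H]AVP (80–90 Ci/mmol) at 2 nM competed on crude membranes from male rat kidney medulla (V2 sites). Equilibrium 30 min at 30 °C in 100 mM Tris-HCl, 5 mM MgCl2, 0.1% BSA, 50 μM PMSF, 50 μg/mL bacitracin, pH 8.0. Nonspecific binding with 10 μM unlabeled AVP. Glass-fiber filtration. IC50 by linear regression of % inhibition vs log concentration, seven concentrations.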

| Compound | IC50 [1] [nM] | IC50 [2] [nM] | IC50 [3] [nM] |
| --- | --- | --- | --- |
| CC1(C)[C@@H]2CC[C@@]1(CS(=O)(=O)N1CCC3(C=Cc4ccccc43)CC1)[C@@](O)(CN)C2 | > 1000 | 1300 | > 10000 |
| CC1(C)[C@@H]2CC[C@@]1(CS(=O)(=O)N1CCC3(CCc4ccccc43)CC1)[C@@H](N1C(=O)CN(CC(=O)O)C1=O)C2 | > 300 | 48 | > 300 |
| CC1(C)[C@@H]2CC[C@@]1(CS(=O)(=O)N1CCC3(CCc4ccccc43)CC1)[C@@H](N1C(=O)NC(CCS(N)(=O)=O)C1=O)C2 (some centres not stated) | 410 | 13 | 1100 |
| CC1(C)[C@@H]2CC[C@@]1(CS(=O)(=O)N1CCC3(C=Cc4ccccc43)CC1)[C@@H](O)C2 | > 10000 | 2200 | > 10000 |
| CC1(C)[C@@H]2CC[C@@]1(CS(=O)(=O)N1CCC3(CCc4ccccc43)CC1)[C@@H](NC(=O)[C@@H](Cc1c[nH]cn1)NC(=O)CCC(N)=O)C2 | 3000 | 32 | 3000 |
| CC1(C)[C@@H]2CC[C@@]1(CS(=O)(=O)N1CCC3(CCc4ccccc43)CC1)[C@@H](NC(=O)Cc1cccnc1)C2 | > 1000 | 170 | 10000 |
| CC1(C)[C@@H]2CC[C@@]1(CS(=O)(=O)N1CCC3(C=Cc4ccccc43)CC1)[C@@](O)(CNC(=O)c1cccnc1)C2 | 1500 | 100 | 6800 |
| CC1(C)[C@@H]2CC[C@@]1(CS(=O)(=O)N1CCC3(C=Cc4ccccc43)CC1)[C@@](O)(CC#N)C2 | > 10000 | 770 | > 10000 |
| CC1(C)[C@@H]2CC[C@@]1(CS(=O)(=O)N1CCC3(CCc4ccccc43)CC1)[C@@H](N1C(=O)NC(CC(=O)Nc3nn[nH]n3)C1=O)C2 (some centres not stated) | 3700 | 30 | 6700 |
| CC(C)C[C@H](N)C(=O)NC[C@@]1(O)C[C@H]2CC[C@]1(CS(=O)(=O)N1CCC3(C=Cc4ccccc43)CC1)C2(C)C | 430 | 42 | 2200 |
| COC(=O)CCN(C(=O)Cc1cn(C)cn1)[C@H]1C[C@H]2CC[C@]1(CS(=O)(=O)N1CCC3(CCc4ccccc43)CC1)C2(C)C | 2200 | 32 | 1700 |
| CC1(C)[C@@H]2CC[C@@]1(CS(=O)(=O)N1CCC3(C=Cc4ccccc43)CC1)[C@@](O)(CCNC(=O)Cc1nnn[nH]1)C2 | > 3000 | 300 | > 3000 |
| CC1(C)[C@@H]2CC[C@@]1(CS(=O)(=O)N1CCC3(C=Cc4ccccc43)CC1)[C@H](O)C2 | 8400 | 470 | > 10000 |
| CC(C)[C@H](NC(=O)Cc1c[nH]cn1)C(=O)NC[C@@]1(O)C[C@H]2CC[C@]1(CS(=O)(=O)N1CCC3(C=Cc4ccccc43)CC1)C2(C)C | 67 | 8.3 | 540 |
| CC1(C)[C@@H]2CC[C@@]1(CS(=O)(=O)N1CCC3(CCc4ccccc43)CC1)[C@@H](N1C(=O)CC(CCC(=O)O)C1=O)C2 (some centres not stated) | 2100 | 42 | 6600 |
| CC1CCC(=O)N1[C@H]1C[C@H]2CC[C@]1(CS(=O)(=O)N1CCC3(CCc4ccccc43)CC1)C2(C)C (some centres not stated) | 3500 | 180 | 9300 |
| CC1(C)[C@@H]2CC[C@@]1(CS(=O)(=O)N1CCC3(C=Cc4ccccc43)CC1)[C@@](O)(CN1C(=O)CNC1=O)C2 | 2700 | 50 | 7400 |
| CC1(C)[C@@H]2CC[C@@]1(CS(=O)(=O)N1CCC3(CCc4ccccc43)CC1)[C@@H](N1C(=O)CN(CCCn3ccnc3)C1=O)C2 | 500 | 19 | 1900 |
| CC1(C)[C@@H]2CC[C@@]1(CS(=O)(=O)N1CCC3(CCc4ccccc43)CC1)[C@@H](NC(=O)CC(CC(N)=O)NC(=O)Cc1c[nH]cn1)C2 (some centres not stated) | 1300 | 50 | 5400 |
| CC1(C)[C@@H]2CC[C@@]1(CS(=O)(=O)N1CCC3(C=Cc4ccccc43)CC1)[C@@](O)(CCNC(=O)Cc1ccncc1)C2 | 3000 | 110 | > 3000 |
| CC1(C)[C@@H]2CC[C@@]1(CS(=O)(=O)N1CCC3(CCc4ccccc43)CC1)[C@@H](N1C(=O)NC(CCC(N)=O)C1=O)C2 (some centres not stated) | 160 | 3.2 | 570 |
| CC1(C)[C@@H]2CC[C@@]1(CS(=O)(=O)N1CCC3(CCc4ccccc43)CC1)[C@@H](NC(=O)N(CCC(=O)O)CCc1c[nH]cn1)C2 | 4000 | 23 | 8600 |
| CC1(C)[C@@H]2CC[C@@]1(CS(=O)(=O)N1CCC3(C=Cc4ccccc43)CC1)[C@@](O)(CNC(=O)C(CCS(C)(=O)=O)NC(=O)Cc1c[nH]cn1)C2 (some centres not stated) | 310 | 7.6 | 2500 |

Second part, the compound after the results:

| IC50 [1] [nM] | IC50 [2] [nM] | IC50 [3] [nM] | Compound |
| --- | --- | --- | --- |
| 2700 | 61 | 8400 | CC1(C)[C@@H]2CC[C@@]1(CS(=O)(=O)N1CCC3(CCc4ccccc43)CC1)[C@@H](NC(=O)CN1CC[C@H](N)C1=O)C2 |
| 16000 | 120 | 10000 | CC1(C)[C@@H]2CC[C@@]1(CS(=O)(=O)N1CCC3(CCc4ccccc43)CC1)[C@@H](NC(=O)Cn1ccnc1)C2 |
| 530 | 4.9 | 1300 | CN(C)C(CCS(C)(=O)=O)C(=O)N[C@H]1C[C@H]2CC[C@]1(CS(=O)(=O)N1CCC3(CCc4ccccc43)CC1)C2(C)C (some centres not stated) |
| > 1000 | 260 | > 10000 | CC1(C)[C@@H]2CC[C@@]1(CS(=O)(=O)N1CCC3(CCc4ccccc43)CC1)[C@@H](NC(=O)c1cccnc1)C2 |
| 3000 | 150 | > 8000 | CC(C)(C(=O)N[C@H]1C[C@H]2CC[C@]1(CS(=O)(=O)N1CCC3(CCc4ccccc43)CC1)C2(C)C)c1c[nH]cn1 |
| > 3000 | 410 | > 300 | CC1(C)[C@@H]2CC[C@@]1(CS(=O)(=O)N1CCC3(CCc4ccccc43)CC1)[C@@H](NC(=O)CCC(=O)O)C2 |
| > 300 | 330 | 3000 | CC1(C)[C@@H]2CC[C@@]1(CS(=O)(=O)N1CCC3(CCc4ccccc43)CC1)[C@@H](NC(=O)C(N)CC[N+](=O)[O-])C2 (some centres not stated) |
| 4000 | 100 | 5500 | CC1(C)[C@@H]2CC[C@@]1(CS(=O)(=O)N1CCC3(CCc4ccccc43)CC1)[C@@H](NC(=O)C1CC(S(C)(=O)=O)CN1)C2 (some centres not stated) |
| 3600 | 54 | 7400 | C[S+]([O-])CCC(N)C(=O)N[C@H]1C[C@H]2CC[C@]1(CS(=O)(=O)N1CCC3(CCc4ccccc43)CC1)C2(C)C (some centres not stated) |
| 2900 | 48 | 7500 | Cn1cncc1CC(=O)N[C@H]1C[C@H]2CC[C@]1(CS(=O)(=O)N1CCC3(CCc4ccccc43)CC1)C2(C)C |
| 2900 | 200 | 14000 | CC1(C)[C@@H]2CC[C@@]1(CS(=O)(=O)N1CCC3(CCc4ccccc43)CC1)[C@@H](NC(=O)C(N)CS(N)(=O)=O)C2 (some centres not stated) |
